Screens as filed in PubChem.
A selection: hits, their analogues and other compounds. The true share with any hit is near 2.8%.
GRIN3A LBD mod – modulators (binders) of human NR3A ligand-binding domain; 340,000 compounds, 2.5% hits; Tm shift relative to glycine control, % at 25 µM; AID 1259313; NR3A LBD differential scanning fluorimetry, Tm shift; 0% = protein alone, 100% = glycine-bound protein;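 active = melting temperature shift of at least 10% of the positive control shift, at one fixed dose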
T cell modulator – T cell immune modulators affecting CD8 T cell-vesicle binding; response (vesicle binding), % at 7 µM; 2C CD8+ T cell-vesicle binding, flow cytometry; hits give low values; 330,000 compounds, 0.068% hits; AID 2052;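 active = response, share of CD8 T cells binding vesicles, and their 90th percentile fluorescence all below set limits, cut at about 80% in these data, passing the limit was not always enough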;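 also: values below 100% mean blocked vesicle binding to the CD8+ T cells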
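incubation = binding step 1.5 h, 37 °C, antibody labelling 20 min, ice | test system = 2C mouse CD8+ T cells | read-out basis = percent CD8+ FL2 mean versus row control | controls = Peptide-free naked vesicles (low) and QL9 vesicles with 0.7% DMSO vehicle (high) | detection = flow cytometry of vesicle-bound cells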
Rtt109 HAT inh – C. albicans Rtt109 histone acetyltransferase inhibition; Q5AAJ8; purified Rtt109/Vps75, ThioGlo CoA-SH fluorescence, 4 h; inhibition, % at 34.9 µM; 330,000 compounds, 0.16% hits;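 active = inhibition of at least 50% in every replicate; inconclusive = best replicate reaches 50% inhibition but some replicates fall short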
Target sequence (Q5AAJ8 whole entry, looked up): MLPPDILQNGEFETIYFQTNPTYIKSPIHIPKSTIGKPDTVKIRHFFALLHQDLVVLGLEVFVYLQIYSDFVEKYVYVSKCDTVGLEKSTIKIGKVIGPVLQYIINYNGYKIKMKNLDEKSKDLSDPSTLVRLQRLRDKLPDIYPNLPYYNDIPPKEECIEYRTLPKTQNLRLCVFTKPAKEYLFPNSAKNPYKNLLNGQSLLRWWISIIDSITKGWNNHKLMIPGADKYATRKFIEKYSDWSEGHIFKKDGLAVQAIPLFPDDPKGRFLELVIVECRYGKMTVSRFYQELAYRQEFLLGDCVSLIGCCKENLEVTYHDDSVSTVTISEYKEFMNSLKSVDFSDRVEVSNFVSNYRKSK
GASC-1 inh – inhibitors of human GASC-1 (JMJD2C) demethylase. Q9H3R0. GST-JMJD2C(1-420) H3K9me3 demethylation, DELFIA europium. inhibition, % at 2.35 µM. 330,000 compounds, 0.069% hits. AID 2099;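 active = more than half of a compound's replicate wells show inhibition beyond 50%, single wells judged on their own value; inconclusive = some, but no more than half, of replicates pass 50% inhibition; inactive = no replicate passes 50% inhibition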;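 also: signal counts dimethyl H3K9 product captured on neutravidin plate; 0% = median of DMSO wells and 100% = 0.3 times that DMSO median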
An asterisk follows results filed as active; i = inactive; u = inconclusive; x = no result given.

SMILES | GRIN3A LBD mod | T cell modulator | Rtt109 HAT inh | GASC-1 inh
COc1ccc(-c2cc(C(=O)N3CCN(S(=O)(=O)c4ccccc4)CC3)[nH]n2)cc1 | 14.8* | 596.1 | -6.4 | -5.2
O=C(Cn1cnc([N+](=O)[O-])c1)c1ccc(F)cc1 | -1.3 | 303.0 | 6.0 | 0.1
COc1cccc(C(=O)NCCS(=O)(=O)N2CC(C)CC(C)C2)c1 (stereo unspecified) | 0.8 | 585.7 | -4.3 | 1.2
COC(=O)c1[nH]nc(-c2ccccc2)c1-c1ccccc1 | -1.3 | 710.6 | 54.1* | 4.2
Cc1ccc(C(=O)/C=C/Nc2cccc(O)c2)cc1 | 10.3* | 577.7 | 7.1 | 18.3
CCCCCCn1c(=O)c(Cc2ccccc2)c(O)c2ccccc21 | -6.8 | 357.7 | x | 12.0
O=C(NC(=S)Nc1ccc(NC(=O)c2cccs2)cc1)c1ccco1 | 24.0* | 0.0 | -0.7 | 12.9
COc1ccc(C2=CC(=O)C=CC2=O)cc1 | x | x | 103.6* | -32.6
CCN(C(=O)COC(=O)C1CCN(S(=O)(=O)c2ccc3c(c2)OCCO3)CC1)C1CCCCC1 | 2.1 | 322.2 | 12.0 | 1.1
Cc1ccccc1OCc1nnc(SCC(=O)Nc2ccc3nc(SCC(=O)Nc4ccccc4)sc3c2)n1C | 16.9* | 115.0 | 6.2 | 2.3
c1ccc(-c2nc(-c3cccs3)[nH]c2-c2ccccc2)cc1 | 2.0 | 593.1 | -1.2 | 2.2
Cc1ccc(C(=O)Nc2ccc(NC(=O)c3cccs3)cc2)cc1[N+](=O)[O-] | 29.5* | 283.6 | 3.0 | -1.3
O=S(=O)(Nc1ccc(-c2csc(-c3ccccc3)n2)cc1)c1ccccc1 | 20.4* | 254.2 | -1.5 | 0.9
Nc1ccc(N=Nc2ccccc2)cc1[N+](=O)[O-] | 28.7* | x | 5.3 | x
CN1CCN(NC(=O)COc2cccc(C(F)(F)F)c2)CC1 | 13.1* | 124.8 | 11.9 | -2.9
O=C(Nc1cccc(Cl)c1)C1C2CCC3C(CCC21)C3(Cl)Cl (stereo unspecified) | 14.0* | 150.9 | 1.3 | -0.2
O=C(N/N=C/c1c[nH]c2ccccc12)c1sc2ccccc2c1Cl | 34.5* | 120.8 | -3.0 | 5.0
Cc1ccccc1C(=O)OCC(=O)N(C)c1c(N)n(Cc2ccccc2)c(=O)[nH]c1=O | 2.2 | 321.6 | -19.4 | 3.0
CCN(CC)CCCNc1nnc(C)c(=O)[nH]1 | 11.0* | 612.4 | 7.7 | -4.6
O=C(CN1C(=O)NC2(CCCCCC2)C1=O)Nc1ccc(Br)cc1Br | -3.0 | 195.6 | 6.6 | -6.5
O=C(CSC(=S)N1CCCC1)N(Cc1nnc(-c2ccccc2Cl)o1)C1CC1 | 1.8 | 418.1 | 1.5 | 9.5
Cc1ccccc1OCC(=O)OCC(=O)c1ccc(OCc2ccccc2)cc1 | 25.0* | 109.0 | -2.9 | x
Cn1c2ccccc2c2cc(/C=N/NC(=O)c3ccc(O)cc3O)ccc21 | 30.2* | 267.5 | 1.9 | -9.8
Cc1cc(=O)[nH]c(SCC(=O)Nc2nonc2C)n1 | -0.6 | 194.6 | 12.6 | -14.6
CCNC(=O)/C(C#N)=C/c1c(N(Cc2ccccc2)Cc2ccccc2)nc2ccccn2c1=O | 21.8* | 360.4 | -0.6 | 8.0
SMILES | GRIN3A LBD mod | T cell modulator | Rtt109 HAT inh | GASC-1 inh
O=C(CCN1C(=O)/C(=C/c2ccc(F)cc2)SC1=S)Nc1cc([N+](=O)[O-])ccc1O | 17.9* | 433.2 | 11.2 | -1.9
CCCOc1ccc(C(=O)Nn2c(C)nc3ccccc3c2=O)cc1 | 10.5* | 423.3 | 4.6 | 7.2
O=C(Nc1cccc(NC(=O)c2ccc(-c3ccc(Br)cc3)o2)c1)c1ccccc1 | -8.3 | 717.4 | 4.3 | 0.1
CNC(=O)CCCCC(=O)N/N=C/c1ccc(Cl)cc1Cl | -2.0 | 91.5 | -11.3 | -0.6
O=C(Nc1ccc2c(c1)CCC2)c1ncoc1-c1ccccc1F | 1.4 | x | 1.0 | -8.3
Cc1nc(N)sc1C(=O)N/N=C/c1c[nH]c2ccccc12 | 24.4* | 215.4 | -8.8 | 1.7
O=C(NC(Cc1c[nH]c2ccccc12)C(=O)N/N=C/c1cccc2ccccc12)c1cccs1 (stereo unspecified) | 19.4* | 181.6 | 5.8 | 3.5
Cc1ccc2oc(-c3ccc(NC(=O)c4ccc5c(c4)OCO5)cc3)nc2c1 | 21.8* | 268.9 | -11.5 | -9.2
Cn1c(CNC(=O)c2ccc3c(c2)OCO3)nnc1SCC(=O)Nc1ccc(F)cc1 | -1.2 | 256.1 | 3.3 | -3.3
O=C(Nc1nc(-c2ccccc2)nc2ccccc12)c1ccc(F)cc1 | -1.8 | 216.2 | -0.3 | 4.6
COc1ccc(C2(C(=O)NCCc3ccccc3)CCCC2)cc1OC | 0.9 | 36.3 | 1.7 | 0.5
O=C(N/N=C/c1cc(Br)cs1)c1ccccc1[N+](=O)[O-] | 2.1 | 291.8 | -0.3 | -5.4
CCCCN1CC(=O)N2[C@@H]3c4cc(OC)ccc4OC[C@@H]3[C@H](C(=O)OCC)[C@]2(C)C1=O | 0.2 | x | 0.3 | x
CC(C)CC1(C)NC(=O)N(CC(=O)Nc2ccccc2Br)C1=O (stereo unspecified) | 0.6 | 427.1 | 0.9 | -6.5
CC(C)c1nnc(NC(=O)Cc2cccs2)s1 | -1.1 | 567.3 | 2.3 | -1.3
COc1ccc(C2/C=C\CC(NC(=O)OCC3c4ccccc4-c4ccccc43)CC(=O)N2Cc2ccccc2F)cc1 (stereo unspecified) | 14.0* | x | -2.8 | x
COc1ccccc1Oc1ccc(NC(=O)c2ccc(Cl)cc2)cc1 | -6.8 | 82.7 | -0.5 | -10.3
Cc1cccc(NS(=O)(=O)c2ccc3[nH]c(=O)cc(C(=O)OC(C)C(=O)Nc4ccc([N+](=O)[O-])cc4)c3c2)c1 (stereo unspecified) | 11.1* | 250.0 | 3.0 | -7.7
c1ccc(Cn2nnc3c(NCCN4CCOCC4)ncnc32)cc1 | 0.7 | 315.1 | 0.1 | -3.1
CCN(CC)CCCNC(=O)c1cc2c(-c3cccc(OC)c3)nn(C)c2s1 | 10.6* | 335.8 | -0.4 | 7.0
COC(=O)c1ccc(C)c(NC(=O)CCSc2ccccc2)c1 | 1.4 | 253.7 | -8.9 | -136.2
CC(=O)Nc1nc(COc2ccccc2)cs1 | -0.1 | 453.4 | 1.7 | 23.4
CCN(C(=O)CSc1nc2ccc(Cl)cc2[nH]1)C1CCS(=O)(=O)C1 (stereo unspecified) | 0.4 | 103.1 | -7.2 | -3.1
Cc1[nH]n(-c2ccccc2)c(=O)c1/C=N/NC(=O)c1cccc([N+](=O)[O-])c1 | -1.7 | 826.2 | 2.7 | 10.4
NC(=S)N=Nc1ccc(O)cc1 | -1.4 | x | 2.7 | x
SMILES | GRIN3A LBD mod | T cell modulator | Rtt109 HAT inh | GASC-1 inh
O=C(Nc1ccccc1)c1ccc(-c2ccc(Br)cc2)o1 | 18.8* | 594.2 | 2.4 | 9.4
Cc1cc(-c2ccc(C(C)C)c(S(=O)(=O)Nc3ccccn3)c2)on1 | 0.5 | 211.2 | 2.5 | -2.2
COc1cccc(/C(O)=C/c2nc3ccc(C(=O)NCCc4ccc(Cl)cc4)cc3[nH]c2=O)c1 | 11.1* | x | -11.4 | 83.2
COCC(=O)OCC(=O)Nc1cc(C)c(C)cc1[N+](=O)[O-] | -2.5 | 242.5 | 50.1* | 8.7
Cc1cc(F)ccc1S(=O)(=O)Nc1ccc(O)c(Sc2ncn[nH]2)c1 | -0.6 | 252.2 | -0.6 | 6.0
O=C(COc1ccc(-c2nnco2)cc1)Nc1c(Cl)cccc1C(F)(F)F | -1.1 | 43.4 | -3.2 | -4.1
CC1=NN(c2ccc(Cl)cc2)C(=O)C1C(c1cccc(O)c1)c1c(C)[nH]n(-c2ccc(Cl)cc2)c1=O (stereo unspecified) | 15.3* | 192.8 | 0.4 | 5.9
CC(C)CN(CC(C)C)C(=S)Nc1ccc(Cl)cc1 | -1.7 | 284.0 | 9.3 | 1.2
O=C(N/N=C/c1ccc(Br)s1)c1ccncc1 | -47.9 | 262.1 | -2.7 | 29.0
